In ChEMBL document CHEMBL5724801, “EUbOPEN Chemogenomics Library - Multiplex” (2024):
Values joined by “and” are separate entries in the source; they are usually repeats but may differ in a detail not shown here. Equal entries are not always repeated.

Tested on: U2OS
Experiment: Multiplex assay against U2OS
Type: toxicity, cell-based
Details: human
Procedure, shortened: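 Live cells were stained at seeding with Hoechst33342, BioTracker Green Microtubule Cytoskeleton Dye, MitoTracker Red and Annexin V Alexa Fluor 680, then imaged on a CQ1 microscope at 37°C and 5% CO2 after compound addition. CellPathfinder machine-learning gating split cells into Hoechst high-intensity objects or normal cells. Normal cells were split into healthy, pyknosed or fragmented nuclei, and pyknosed cells into mitotic or apoptotic. Tubulin, mitochondrial-mass and membrane-permeability phenotypes are per cents of healthy-nucleus cells.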

[1] = 12 h, 1 µM, compound concentration 1 uM
[2] = 12 h, 10 µM, compound concentration 10 uM
[3] = 24 h, 1 µM, compound concentration 1 uM
[4] = 24 h, 10 µM, compound concentration 10 uM
[5] = 48 h, 1 µM, compound concentration 1 uM
[6] = 48 h, 10 µM, compound concentration 10 uM

Structure (SMILES): CC[C@H]1OC(=O)[C@H](C)[C@@H](O[C@H]2C[C@@](C)(OC)[C@@H](O)[C@H](C)O2)[C@H](C)[C@@H](O[C@@H]2O[C@H](C)C[C@H](N(C)C)[C@H]2O)[C@@]2(C)CC(C)=C(O2)[C@H](C)[C@@H](O)[C@]1(C)O
- Population Apoptotic (%) [1]: 50% and 84%
- Population Fragmented Nuclei (%) [1]: 19% and 23%
- Population Healthy Nuclei (%) [1]: 63% and 62%
- Population Hoechst High Intensity Objects (%) [1]: 3% and 1%
- Population Membrane Permeable-Phenotype (%) [1]: 33% and 21%
- Population Mitochondria Different-Phenotype (%) [1]: 23% and 14%
- Population Normal (%) [1]: 96% and 98%
- Population Pyknosed Nuclei (%) [1]: 17% and 14%
- Population Tubulin-Different-Phenotype (%) [1]: 25% and 14%
- Total Cell Count [1]: 226 and 91
- Population Apoptotic (%) [2]: 65% and 73%
- Population Fragmented Nuclei (%) [2]: 34% and 21%
- Population Healthy Nuclei (%) [2]: 40% and 47%
- Population Hoechst High Intensity Objects (%) [2]: 7% and 4%
- Population Membrane Permeable-Phenotype (%) [2]: 82% and 72%
- Population Mitochondria Different-Phenotype (%) [2]: 63% and 81%
- Population Mitotic Cells (%) [2]: 34% and 26%
- Population Normal (%) [2]: 92% and 95%
- Population Pyknosed Nuclei (%) [2]: 25% and 31%
- Population Tubulin-Different-Phenotype (%) [2]: 89% and 96%
- Total Cell Count [2]: 223 and 128
- Population Apoptotic (%) [3]: 65% and 72%
- Population Fragmented Nuclei (%) [3]: 20% and 19%
- Population Healthy Nuclei (%) [3]: 63% and 64%
- Population Hoechst High Intensity Objects (%) [3]: 4% and 5%
- Population Membrane Permeable-Phenotype (%) [3]: 20% and 14%
- Population Mitochondria Different-Phenotype (%) [3]: 15% and 14%
- Population Mitotic Cells (%) [3]: 35% and 27%
- Population Normal (%) [3]: 95% and 94%
- Population Pyknosed Nuclei (%) [3]: 16%
- Population Tubulin-Different-Phenotype (%) [3]: 17% and 10%
- Total Cell Count [3]: 256 and 115
- Population Apoptotic (%) [4]: 67% and 82%
- Population Fragmented Nuclei (%) [4]: 33% and 24%
- Population Healthy Nuclei (%) [4]: 36% and 45%
- Population Hoechst High Intensity Objects (%) [4]: 5% and 4%
- Population Membrane Permeable-Phenotype (%) [4]: 56% and 75%
- Population Mitochondria Different-Phenotype (%) [4]: 65% and 86%
- Population Mitotic Cells (%) [4]: 32% and 17%
- Population Normal (%) [4]: 94% and 95%
- Population Pyknosed Nuclei (%) [4]: 29% and 30%
- Population Tubulin-Different-Phenotype (%) [4]: 76% and 88%
- Total Cell Count [4]: 210 and 121
- Population Apoptotic (%) [5]: 67% and 78%
- Population Fragmented Nuclei (%) [5]: 19% and 32%
- Population Healthy Nuclei (%) [5]: 54% and 58%
- Population Hoechst High Intensity Objects (%) [5]: 9% and 2%
- Population Membrane Permeable-Phenotype (%) [5]: 13% and 12%
- Population Mitochondria Different-Phenotype (%) [5]: 8% and 12%
- Population Mitotic Cells (%) [5]: 32% and 21%
- Population Normal (%) [5]: 91% and 97%
- Population Pyknosed Nuclei (%) [5]: 26% and 9%
- Population Tubulin-Different-Phenotype (%) [5]: 11% and 7%
- Total Cell Count [5]: 300 and 147
- Population Apoptotic (%) [6]: 85% and 83%
- Population Fragmented Nuclei (%) [6]: 37% and 20%
- Population Healthy Nuclei (%) [6]: 31% and 42%
- Population Hoechst High Intensity Objects (%) [6]: 7% and 9%
- Population Membrane Permeable-Phenotype (%) [6]: 58% and 62%
- Population Mitochondria Different-Phenotype (%) [6]: 55% and 81%
- Population Mitotic Cells (%) [6]: 14% and 16%
- Population Normal (%) [6]: 92% and 90%
- Population Pyknosed Nuclei (%) [6]: 31% and 36%
- Population Tubulin-Different-Phenotype (%) [6]: 63% and 88%
- Total Cell Count [6]: 236 and 112

Structure (SMILES): CC(=O)NCCc1c(Cc2ccccc2)[nH]c2ccccc12 [LUZINDOLE]
- Population Apoptotic (%) [1]: 72% and 100%
- Population Fragmented Nuclei (%) [1]: 25% and 19%
- Population Healthy Nuclei (%) [1]: 65% and 77%
- Population Hoechst High Intensity Objects (%) [1]: 3% and 2%
- Population Membrane Permeable-Phenotype (%) [1]: 3% and 6%
- Population Mitochondria Different-Phenotype (%) [1]: 4% and 2%
- Population Normal (%) [1]: 96% and 97%
- Population Pyknosed Nuclei (%) [1]: 9% and 3%
- Population Tubulin-Different-Phenotype (%) [1]: 1% and 2%
- Total Cell Count [1]: 233 and 134
- Population Apoptotic (%) [2]: 81% and 76%
- Population Fragmented Nuclei (%) [2]: 26% and 13%
- Population Healthy Nuclei (%) [2]: 65% and 78%
- Population Hoechst High Intensity Objects (%) [2]: 2% and 1%
- Population Membrane Permeable-Phenotype (%) [2]: 8% and 5%
- Population Mitochondria Different-Phenotype (%) [2]: 3% and 2%
- Population Mitotic Cells (%) [2]: 18% and 23%
- Population Normal (%) [2]: 97% and 98%
- Population Pyknosed Nuclei (%) [2]: 7%
- Population Tubulin-Different-Phenotype (%) [2]: 4% and 3%
- Total Cell Count [2]: 291 and 179
- Population Apoptotic (%) [3]: 90% and 88%
- Population Fragmented Nuclei (%) [3]: 19% and 18%
- Population Healthy Nuclei (%) [3]: 68% and 70%
- Population Hoechst High Intensity Objects (%) [3]: 4% and 0%
- Population Membrane Permeable-Phenotype (%) [3]: 2% and 5%
- Population Mitochondria Different-Phenotype (%) [3]: 3% and 1%
- Population Mitotic Cells (%) [3]: 10% and 11%
- Population Normal (%) [3]: 95% and 99%
- Population Pyknosed Nuclei (%) [3]: 12% and 10%
- Population Tubulin-Different-Phenotype (%) [3]: 3% and 4%
- Total Cell Count [3]: 260 and 156
- Population Apoptotic (%) [4]: 88% and 85%
- Population Fragmented Nuclei (%) [4]: 25% and 11%
- Population Healthy Nuclei (%) [4]: 66% and 80%
- Population Hoechst High Intensity Objects (%) [4]: 2% and 0%
- Population Membrane Permeable-Phenotype (%) [4]: 6%
- Population Mitochondria Different-Phenotype (%) [4]: 3% and 1%
- Population Mitotic Cells (%) [4]: 12% and 15%
- Population Normal (%) [4]: 97% and 99%
- Population Pyknosed Nuclei (%) [4]: 7% and 8%
- Population Tubulin-Different-Phenotype (%) [4]: 4% and 3%
- Total Cell Count [4]: 342 and 236
- Population Apoptotic (%) [5]: 91% and 80%
- Population Fragmented Nuclei (%) [5]: 16% and 11%
- Population Healthy Nuclei (%) [5]: 74% and 77%
- Population Hoechst High Intensity Objects (%) [5]: 2% and 1%
- Population Membrane Permeable-Phenotype (%) [5]: 3% and 8%
- Population Mitochondria Different-Phenotype (%) [5]: 2% and 1%
- Population Mitotic Cells (%) [5]: 8% and 20%
- Population Normal (%) [5]: 97% and 98%
- Population Pyknosed Nuclei (%) [5]: 9% and 11%
- Population Tubulin-Different-Phenotype (%) [5]: 2% and 4%
- Total Cell Count [5]: 395 and 217
- Population Apoptotic (%) [6]: 89% and 100%
- Population Fragmented Nuclei (%) [6]: 21% and 11%
- Population Healthy Nuclei (%) [6]: 69% and 82%
- Population Hoechst High Intensity Objects (%) [6]: 2% and 1%
- Population Membrane Permeable-Phenotype (%) [6]: 6% and 5%
- Population Mitochondria Different-Phenotype (%) [6]: 3% and 2%
- Population Mitotic Cells (%) [6]: 10% and 0%
- Population Normal (%) [6]: 97% and 98%
- Population Pyknosed Nuclei (%) [6]: 8% and 5%
- Population Tubulin-Different-Phenotype (%) [6]: 3%
- Total Cell Count [6]: 446 and 354

Structure (SMILES): C[C@H]1[C@H]2CC[C@H]3[C@@H]4CC=C5C[C@@H](N(C)C)CC[C@]5(C)[C@H]4CC[C@]23CN1C [CONESSINE]
- Population Apoptotic (%) [1]: 80% and 58%
- Population Fragmented Nuclei (%) [1]: 23% and 16%
- Population Healthy Nuclei (%) [1]: 70% and 73%
- Population Hoechst High Intensity Objects (%) [1]: 2% and 1%
- Population Membrane Permeable-Phenotype (%) [1]: 5%
- Population Mitochondria Different-Phenotype (%) [1]: 1% and 2%
- Population Mitotic Cells (%) [1]: 20% and 41%
- Population Normal (%) [1]: 97% and 98%
- Population Pyknosed Nuclei (%) [1]: 6% and 9%
- Population Tubulin-Different-Phenotype (%) [1]: 2% and 3%
- Total Cell Count [1]: 248 and 124
- Population Apoptotic (%) [2]: 55% and 100%
- Population Fragmented Nuclei (%) [2]: 19% and 17%
- Population Healthy Nuclei (%) [2]: 71% and 68%
- Population Hoechst High Intensity Objects (%) [2]: 2% and 0%
- Population Membrane Permeable-Phenotype (%) [2]: 5% and 8%
- Population Mitochondria Different-Phenotype (%) [2]: 0% and 5%
- Population Normal (%) [2]: 97% and 99%
- Population Pyknosed Nuclei (%) [2]: 8% and 13%
- Population Tubulin-Different-Phenotype (%) [2]: 1% and 6%
- Total Cell Count [2]: 237 and 107
- Population Apoptotic (%) [3]: 90% and 100%
- Population Fragmented Nuclei (%) [3]: 18% and 11%
- Population Healthy Nuclei (%) [3]: 74% and 81%
- Population Hoechst High Intensity Objects (%) [3]: 2% and 1%
- Population Membrane Permeable-Phenotype (%) [3]: 6% and 8%
- Population Mitochondria Different-Phenotype (%) [3]: 1% and 5%
- Population Mitotic Cells (%) [3]: 9% and 0%
- Population Normal (%) [3]: 97% and 98%
- Population Pyknosed Nuclei (%) [3]: 7%
- Population Tubulin-Different-Phenotype (%) [3]: 3% and 7%
- Total Cell Count [3]: 307 and 153
- Population Apoptotic (%) [4]: 65% and 100%
- Population Fragmented Nuclei (%) [4]: 20% and 19%
- Population Healthy Nuclei (%) [4]: 71%
- Population Hoechst High Intensity Objects (%) [4]: 2% and 4%
- Population Membrane Permeable-Phenotype (%) [4]: 2% and 10%
- Population Mitochondria Different-Phenotype (%) [4]: 0% and 4%
- Population Normal (%) [4]: 97% and 95%
- Population Pyknosed Nuclei (%) [4]: 7% and 8%
- Population Tubulin-Different-Phenotype (%) [4]: 1% and 9%
- Total Cell Count [4]: 265 and 134
- Population Apoptotic (%) [5]: 83% and 86%
- Population Fragmented Nuclei (%) [5]: 16%
- Population Healthy Nuclei (%) [5]: 79% and 73%
- Population Hoechst High Intensity Objects (%) [5]: 2%
- Population Membrane Permeable-Phenotype (%) [5]: 4%
- Population Mitochondria Different-Phenotype (%) [5]: 2% and 0%
- Population Mitotic Cells (%) [5]: 16% and 13%
- Population Normal (%) [5]: 97%
- Population Pyknosed Nuclei (%) [5]: 4% and 9%
- Population Tubulin-Different-Phenotype (%) [5]: 1% and 2%
- Total Cell Count [5]: 430 and 227
- Population Apoptotic (%) [6]: 89% and 85%
- Population Fragmented Nuclei (%) [6]: 19% and 15%
- Population Healthy Nuclei (%) [6]: 73% and 72%
- Population Hoechst High Intensity Objects (%) [6]: 1% and 6%
- Population Membrane Permeable-Phenotype (%) [6]: 4% and 9%
- Population Mitochondria Different-Phenotype (%) [6]: 2% and 5%
- Population Mitotic Cells (%) [6]: 10% and 15%
- Population Normal (%) [6]: 98% and 93%
- Population Pyknosed Nuclei (%) [6]: 7% and 12%
- Population Tubulin-Different-Phenotype (%) [6]: 3% and 6%
- Total Cell Count [6]: 370 and 175
